Experiments:
[1] = Tmax in Beagle dog at 0.5 mg/kg, po by HPLC-MS/MS analysis; format: ADME, organism-based, Canis lupus familiaris; conditions: in vivo
Method in brief: (§1)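 Male Beagle dogs, 9–10 months old, n = 3, dosed iv 0.1 mg/kg or orally 0.5 mg/kg. Blood was drawn at 0, 2, 5 (iv only), 15, 30 min and 1, 2, 4, 6, 8, 24 h and kept on ice. Plasma was assayed by HPLC-MS/MS, with non-compartmental analysis. The iv formulation was a solution in DMA/propylene glycol (20/80, v/v).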

[2] = Toxicity in Sprague-Dawley rat assessed as death at 5 mg/kg, po; format: organism-based; conditions: in vivo
Method in brief: (§2)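 Male Sprague-Dawley rats, 330–380 g, 9–10 weeks old, n = 3, were quarantined 1 week and jugular-cannulated 1 day before dosing. They were fasted, then given a single intravenous (1.0 mg/kg; DMA/propylene glycol 20/80, v/v) or oral (5.0 mg/kg) dose. Deaths, body weight and clinical observations were monitored with blood sampling through 24 h.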

[3] = Cmax in Beagle dog at 0.5 mg/kg, po by HPLC-MS/MS analysis; format: ADME, organism-based, Canis lupus familiaris; set-up: dose 0.5 mg/kg, route oral; conditions: in vivo; method in brief: as §1
[4] = Half life in Beagle dog at 0.1 mg/kg, iv by HPLC-MS/MS analysis; format: ADME, organism-based, Canis lupus familiaris; conditions: in vivo; method in brief: as §1
[5] = Oral bioavailability in Beagle dog at 0.5 mg/kg by HPLC-MS/MS analysis; format: ADME, organism-based, Canis lupus familiaris; conditions: in vivo; method in brief: as §1
[6] = Toxicity in Beagle dog assessed as death at 0.1 mg/kg, iv; format: organism-based, Canis lupus familiaris; conditions: in vivo
Method in brief: (§3)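 Male Beagle dogs, 9–10 months old, n = 3, were given a single intravenous (0.1 mg/kg) or oral (0.5 mg/kg) dose. The intravenous solution was in DMA/propylene glycol (20/80, v/v). Dose volume was set by pre-dose body weight. Blood was sampled up to 24 h. Deaths, body weight and clinical observations were recorded during the pharmacokinetic study.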

[7] = Tmax in Sprague-Dawley rat at 5 mg/kg, po by HPLC-MS/MS analysis; format: ADME, organism-based; conditions: in vivo
Method in brief: (§4)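 Male Sprague-Dawley rats, 330–380 g, 9–10 weeks old, n = 3, jugular-cannulated 1 day ahead and fasted. Dosed iv 1.0 mg/kg or orally 5.0 mg/kg. Cannula blood was drawn at 0, 2, 5 (iv only), 15, 30 min and 1, 2, 4, 6, 8, 24 h. Plasma was assayed by HPLC-MS/MS, with non-compartmental analysis. The iv vehicle was DMA/propylene glycol (20/80, v/v).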

[8] = Toxicity in Sprague-Dawley rat assessed as effect on clinical observations at 1 mg/kg, iv; format: organism-based; conditions: in vivo; method in brief: as §2
[9] = Half life in Beagle dog at 0.5 mg/kg, po by HPLC-MS/MS analysis; format: ADME, organism-based, Canis lupus familiaris; conditions: in vivo; method in brief: as §1
[10] = AUC in Beagle dog at 0.5 mg/kg, po by HPLC-MS/MS analysis; format: ADME, organism-based, Canis lupus familiaris; conditions: in vivo; method in brief: as §1
[11] = biological target: T1, Nonstructural protein 5A (Hepatitis C virus) (UniProt Q5L478); test: Potency index, ratio of daclatasvir EC50 to test compound EC50 for inhibition of NS5A in HCV genotype 1b infected in human HuH7 replicon cells; format: cell-based; conditions: Hepatitis C virus subtype 1b
T1 sequence (whole entry): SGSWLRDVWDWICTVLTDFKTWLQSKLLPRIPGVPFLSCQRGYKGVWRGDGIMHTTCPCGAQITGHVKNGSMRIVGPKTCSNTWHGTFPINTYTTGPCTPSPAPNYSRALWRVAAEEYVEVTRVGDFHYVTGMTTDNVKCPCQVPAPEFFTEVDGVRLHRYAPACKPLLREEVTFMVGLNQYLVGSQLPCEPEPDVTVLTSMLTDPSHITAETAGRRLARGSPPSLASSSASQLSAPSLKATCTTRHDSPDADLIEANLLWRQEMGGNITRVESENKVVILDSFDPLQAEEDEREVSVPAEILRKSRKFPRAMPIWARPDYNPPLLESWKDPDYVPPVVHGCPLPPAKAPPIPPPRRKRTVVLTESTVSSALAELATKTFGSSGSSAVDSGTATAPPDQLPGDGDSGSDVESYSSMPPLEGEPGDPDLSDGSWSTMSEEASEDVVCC

[12] = AUC in Sprague-Dawley rat at 5 mg/kg, po by HPLC-MS/MS analysis; format: ADME, organism-based; conditions: in vivo; method in brief: as §4
[13] = Toxicity in Sprague-Dawley rat assessed as death at 1 mg/kg, iv; format: organism-based; conditions: in vivo; method in brief: as §2
[14] = Plasma clearance in Beagle dog at 0.1 mg/kg, iv by HPLC-MS/MS analysis; format: ADME, organism-based, Canis lupus familiaris; method in brief: as §1
[15] = AUC in Beagle dog at 0.1 mg/kg, iv by HPLC-MS/MS analysis; format: ADME, organism-based, Canis lupus familiaris; conditions: in vivo; method in brief: as §1
[16] = Cmax in Sprague-Dawley rat at 5 mg/kg, po by HPLC-MS/MS analysis; format: ADME, organism-based; set-up: dose 5 mg/kg, route oral; conditions: in vivo; method in brief: as §4
[17] = Half life in Sprague-Dawley rat at 1 mg/kg, iv by HPLC-MS/MS analysis; format: ADME, organism-based; conditions: in vivo; method in brief: as §4
[18] = Toxicity in Beagle dog assessed as effect on body weight at 0.1 mg/kg, iv; format: organism-based, Canis lupus familiaris; conditions: in vivo; method in brief: as §3
[19] = Half life in Sprague-Dawley rat at 5 mg/kg, po by HPLC-MS/MS analysis; format: ADME, organism-based; conditions: in vivo; method in brief: as §4
[20] = Toxicity in Sprague-Dawley rat assessed as effect on body weight at 5 mg/kg, po; format: organism-based; conditions: in vivo; method in brief: as §2
[21] = AUC in Sprague-Dawley rat at 1 mg/kg, iv by HPLC-MS/MS analysis; format: ADME, organism-based; conditions: in vivo; method in brief: as §4
[22] = Toxicity in Beagle dog assessed as effect on clinical observations at 0.5 mg/kg, po; format: organism-based, Canis lupus familiaris; conditions: in vivo; method in brief: as §3
[23] = Volume of distribution at steady state in Beagle dog at 0.1 mg/kg, iv by HPLC-MS/MS analysis; format: ADME, organism-based, Canis lupus familiaris; conditions: in vivo, read-out: Vdss; method in brief: as §1
[24] = Toxicity in Sprague-Dawley rat assessed as effect on clinical observations at 5 mg/kg, po; format: organism-based; conditions: in vivo; method in brief: as §2
[25] = Oral bioavailability in Sprague-Dawley rat at 5 mg/kg by HPLC-MS/MS analysis; format: ADME, organism-based; conditions: in vivo; method in brief: as §4
[26] = Toxicity in Beagle dog assessed as effect on body weight at 0.5 mg/kg, po; format: organism-based, Canis lupus familiaris; conditions: in vivo; method in brief: as §3
[27] = Cytotoxicity against human HuH7 cells assessed as reduction in cell viability by MTS assay; format: cell-based, Huh-7
Method in brief: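 Viability of Huh-7 cells was read by MTS assay.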

[28] = Volume of distribution at steady state in Sprague-Dawley rat at 1 mg/kg, iv by HPLC-MS/MS analysis; format: ADME, organism-based; conditions: in vivo, read-out: Vdss; method in brief: as §4
[29] = Toxicity in Beagle dog assessed as effect on clinical observations at 0.1 mg/kg, iv; format: organism-based, Canis lupus familiaris; conditions: in vivo; method in brief: as §3
[30] = Toxicity in Sprague-Dawley rat assessed as effect on body weight at 1 mg/kg, iv; format: organism-based; conditions: in vivo; method in brief: as §2
[31] = Plasma clearance in Sprague-Dawley rat at 1 mg/kg, iv by HPLC-MS/MS analysis; format: ADME, organism-based; method in brief: as §4
[32] = Toxicity in Beagle dog assessed as death at 0.5 mg/kg, po; format: organism-based, Canis lupus familiaris; conditions: in vivo; method in brief: as §3

In the case of `O=C(N[C@@H](C(=O)N1CCC[C@H]1c1ncc(-c2ccc(-c3ccc(-c4cnc([C@@H]5CCCN5C(=O)[C@H](NC(=O)C5CC5)c5ccccc5)s4)cc3)cc2)s1)c1ccccc1)C1CC1`, the Tmax [1] is reported as 2.5 h, the Activity [2] is reported as “Non-Toxic” and the Cmax [3] is reported as 94.9 ng/mL. For the same compound, the half-life [4] was 19.2 h, the bioavailability [5] was 23.3% and the Activity [6] was “Non-Toxic”. The Tmax [7] was 3.3 h, the Activity [8] was “Non-Toxic” and the half-life [9] was 21.4 h. It also gave an AUC [10] of 1620 ng·h/mL, a Ratio EC50 [11] of 3 and an AUC [12] of 14500 ng·h/mL. The Activity [13] was “Non-Toxic”, the clearance [14] was 1.3 mL/min/kg and the AUC [15] was 1390 ng·h/mL. The Cmax [16] was 305 ng/mL, the half-life [17] was 18.3 h and the Activity [18] was “Non-Toxic”. For the same compound, the half-life [19] was 20.4 h, the Activity [20] was “Non-Toxic” and the AUC [21] was 16300 ng·h/mL. The Activity [22] was “Non-Toxic”, the Vd [23] was 1.6 L/kg and the Activity [24] was “Non-Toxic”. For the same compound, the bioavailability [25] was 22%, the Activity [26] was “Non-Toxic” and the CC50 [27] was over 50 µM. For the same compound, the Vd [28] was 1.3 L/kg, the Activity [29] was “Non-Toxic” and the Activity [30] was “Non-Toxic”. The clearance [31] was 1.1 mL/min/kg and the Activity [32] was “Non-Toxic”.

Source: ChEMBL document CHEMBL4387700, “A novel, potent, and orally bioavailable thiazole HCV NS5A inhibitor for the treatment of hepatitis C virus” (Eur J Med Chem, 2019)
